Published values from different studies.
Protocols differ between the studies behind these lines.
Target: Mitogen-activated protein kinase 13 (MAPK13, Homo sapiens, UniProt O15264)
One construct used (O15264 1-365): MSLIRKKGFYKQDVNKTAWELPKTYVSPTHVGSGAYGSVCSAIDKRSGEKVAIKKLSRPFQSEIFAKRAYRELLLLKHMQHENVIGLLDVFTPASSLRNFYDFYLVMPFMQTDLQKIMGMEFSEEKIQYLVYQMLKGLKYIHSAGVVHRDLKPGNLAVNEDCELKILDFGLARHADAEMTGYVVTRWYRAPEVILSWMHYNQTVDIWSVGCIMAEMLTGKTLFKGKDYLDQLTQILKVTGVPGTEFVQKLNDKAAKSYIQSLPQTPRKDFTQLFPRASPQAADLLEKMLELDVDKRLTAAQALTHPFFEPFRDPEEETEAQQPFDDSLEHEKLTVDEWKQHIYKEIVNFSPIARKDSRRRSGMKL

SMILES	read-out	method	concentration	remaining binding [%]
CN1CCN(c2cnc3c(C4CCN(C(=O)c5ccc(OC(F)(F)F)cc5N)CC4)ncnc3c2)CC1	cell-free assay	competition with immobilised ligand	1 µM	100
CC1CCCN1c1nccc(-c2cnn3ncccc23)n1 (stereo not shown)	binding	–	1 µM	100
Cc1cnc(Nc2ccc(C(=O)N3CCC(N4CCCC4)CC3)cc2)nc1-c1cc2ccccc2s1	binding	competition with immobilised ligand	1 µM	100
C[C@@H]1CCN(c2nccc(-c3cnn4ncccc34)n2)C1	binding	–	1 µM	93
Nc1ncc2c(n1)-c1c([nH]c3ccc(C#CC4CC4)cc13)CCCC2	binding	competition with immobilised ligand	1 µM	100
COc1ccc2c(c1)O[C@H](c1ccc(OC)c(OC)c1)C[C@@H]2NC(=O)C1(c2ccc3c(c2)OC(F)(F)O3)CC1	cell-free assay	competition with immobilised ligand	1 µM	100
c1cnn2ncc(-c3ccnc(N4CCC45COC5)n3)c2c1	binding	–	1 µM	78
CS(=O)(=O)NCC[C@H](NC(=O)c1cncc2c1cnn2-c1ccc(F)cc1)c1ccnc(S(C)(=O)=O)c1	cell-free assay	competition with immobilised ligand	1 µM	100
FC(F)(F)Oc1cccc(-c2cnc3ccc(-c4ccncc4)nn23)c1	cell-free assay	competition with immobilised ligand	5 µM	97
O=C(NCCCN1CCOCC1)c1ccc(Nc2nccc(-c3cc4ccccc4s3)n2)cc1	binding	competition with immobilised ligand	1 µM	100
CN(c1nccc(-c2cnn3ncccc23)n1)C1CC1	binding	–	1 µM	100
COc1cnc(Nc2cccc(S(N)(=O)=O)c2)nc1N1CCN(c2ccccc2)C(=O)C1	binding	competition with immobilised ligand	1 µM	95
Cc1cc(NC(=O)c2cccc(S(F)(F)(F)(F)F)c2)cc(-n2ccn3nc(-c4cccnc4)cc23)c1	cell-free assay	competition with immobilised ligand	1 µM	79.6
C=CC(=O)N1CCC(C(=O)NCC(=O)N2CCN(c3nc(-c4cnc(N)nc4C(F)F)nc(N4CCOCC4)n3)CC2)CC1	binding	competition with immobilised ligand	1 µM	99
N[C@@H]1CCN(c2nccc(-c3cnn4ncccc34)n2)C1	binding	–	1 µM	100
O=C(Nc1cnc(Oc2ccc(F)cc2)nc1)N1CCc2ncccc2[C@@H]1c1ccc(F)cc1	cell-free assay	competition with immobilised ligand	1 µM	100
Cc1cnn2ncc(-c3ccnc(N(C)C)n3)c2c1	binding	–	1 µM	100
COc1ncc2cc3ccccc3nc2c1C#N	cell-free assay	competition with immobilised ligand	5 µM	79
c1cncc(-c2cccc(Nc3nccc(NC4CCCCC4)n3)c2)c1	binding	competition with immobilised ligand	10 µM	86
O=C(c1ccc(Nc2ncc(Cl)c(-c3ccc(Cl)s3)n2)cc1)N1CCC(N2CCCC2)CC1	binding	competition with immobilised ligand	1 µM	100
NS(=O)(=O)c1cc(NC(=O)Cc2ccccc2)ccc1Oc1cccc(Cl)c1	cell-free assay	competition with immobilised ligand	1 µM	100
O=C(NCC1CCOCC1)c1n[nH]cc1NC(=O)c1c(F)cccc1F	binding	competition with immobilised ligand	1 µM	100
